Data: PubChem BioAssay AID2764 (Sanford-Burnham Center for Chemical Genomics, 2010)
The list shows a part of the results. The source made the active and inactive calls.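 How the source made its calls: active means activation above 40%, taking the highest of four retests; inactive means the rest.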

Biological target: Apelin receptor (Homo sapiens) (UniProt P35414)
Assay: APJ activation via beta-arrestin recruitment – cell-based, single concentration, CHO-K1, luminescence, confirmation (AID 2764);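 further: plate controls were DMSO wells for no effect and apelin-13 at 10 nM for full effect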
Details: CHO-K1 APJ PathHunter beta-arrestin, at 20 µM, active compounds read high
Summary of the method: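 Material: CHO-K1 cells with tagged APJ and beta-arrestin; Technique: chemiluminescence from beta-gal fragment complementation, detection reagent; Incubation: 90 min compounds at 25 °C, then 60 min detection; Probe or stimulus: no added agonist in test wells, apelin-13 10 nM as reference; Dosing: single dose, compounds 20 µM final, 1% DMSO.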

Chain of Apelin receptor (Homo sapiens) (P35414 whole entry, looked up): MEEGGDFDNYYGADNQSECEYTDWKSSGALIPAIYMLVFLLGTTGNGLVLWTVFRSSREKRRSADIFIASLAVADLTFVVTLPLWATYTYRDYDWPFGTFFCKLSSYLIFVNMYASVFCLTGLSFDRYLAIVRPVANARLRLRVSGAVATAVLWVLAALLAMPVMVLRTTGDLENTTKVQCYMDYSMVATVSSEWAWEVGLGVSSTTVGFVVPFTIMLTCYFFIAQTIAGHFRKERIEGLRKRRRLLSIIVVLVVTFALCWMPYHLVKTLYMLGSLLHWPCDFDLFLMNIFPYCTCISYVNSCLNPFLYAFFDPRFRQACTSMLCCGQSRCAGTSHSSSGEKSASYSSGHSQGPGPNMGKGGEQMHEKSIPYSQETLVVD

activation, inactive:
CC1=C/C(=N\OS(=O)(=O)c2ccccc2)C=CC1=O 30.6%, Nc1nc(-c2sc3nc4c(cc3c2N)CCCC4)nc(N2CCOCC2)n1 15%, CCCc1ccc(OCc2ccc(C(=O)N/N=C/c3cccc([N+](=O)[O-])c3)o2)c(OC)c1 19.3%, COc1ccc(C(=O)O/N=C(\N)Cc2ccc(Cl)cc2Cl)cc1OC 24.9%, O=C(CSc1nc(Nc2ccccc2)nc(N2CCOCC2)n1)Nc1cc(Cl)ccc1O 15.9%, CCC(C)(C)C1CCC(=NNC(=O)c2ccc(Br)o2)CC1 (configuration not stated) 12.3%, COc1cc(NC(=O)C2=C(C)OCCS2)c(Cl)cc1C(=O)NCCN1CCN(C)CC1 11.7%, Cc1ccccc1-n1nnc2c(=O)oc3ccccc3c21 7.92%, CCCCCCc1cc2cc(-c3nnc(-c4ccccc4)o3)c(=O)oc2cc1O -0.485%, Cc1ccc2nc(-c3ccc(NC(=O)c4cccnc4)cc3)oc2c1 18.4%, CCOc1cc2[nH]c(=S)n(CCCN3CCCC3=O)c(=O)c2cc1OCC 20.1%, CC(=O)N1CCCc2cc(S(=O)(=O)N3CCCC(C(=O)N4CCN(c5cccc(Cl)c5)CC4)C3)ccc21 (configuration not stated) 27.4%
